The values that follow come from paper PMC6024207 (Chemical Science, 2016).

The test system of experiment [1] is CcO. In words: CcO activity in treated HeLa cells. In kind it is cell-based, human. As to conditions: HeLa cells treated 24 h with 50 μM, then lysed. The method, boiled down:
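HeLa cells were treated 24 h with 50 μM test compound and lysed. Ferrocytochrome c (cytochrome c reduced with dithiothreitol) was added, and the absorbance change at 550 nm was followed, using a reduced–oxidized extinction difference of 21.84. One unit oxidizes […] at pH 7.4, 25 °C. Control was a blank containing 1% DMSO. Results are mean ± SD of at least three experiments in duplicate.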

Experiment [2] relates to CcO. In words: CcO activity in lysates of untreated HeLa cells. As to conditions: incubation for 30 min with 50 μM. In kind it is biochemical, human. A digest of the protocol: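 Untreated HeLa cells were lysed, and lysates were incubated 30 min with 50 μM test compound. CcO activity was then read with a human CcO ELISA kit. Control was a blank containing 1% DMSO. Results are mean ± SD of at least three experiments, each condition in duplicate.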

Experiment [3] has as its system tyrosinase from potato. In words: Tyrosinase activity. In kind it is biochemical. The settings on record: 50 μM, incubation for 0–20 min. A digest of the protocol: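 Tyrosinase was isolated and purified from potato. The enzyme extract was preincubated at 30 °C in 0.05 M phosphate buffer pH 6.8 containing 50 μM test compound. L-DOPA was added from a 5 mM solution. DOPAchrome formation was followed at 475 nm over time (ε = 3600), and the initial rate gave activity. Control was a blank with 1% DMSO.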

Experiment [4] relates to bovine SOD1. In words: Inhibition of bovine SOD1 activity in pH 7.4 buffer. The settings on record: 1 μM SOD1, 5 μM compound, 60 min, 37 °C, 1% DMSO. In kind it is biochemical. The method, boiled down: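 Bovine SOD1 (1 μM) was preincubated 60 min at 37 °C with 5 μM test compound in pH 7.4 buffer containing 1% DMSO. Activity was then measured with a SOD1-specific superoxide dismutase assay kit. Control was the same buffer with 1% DMSO. n ≥ 3, each condition in duplicate; results are mean ± SD.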

As to `[SH-].[SH-].[S]=[Mo]=[S]` [TM, tetrathiomolybdate], in experiment [1], the “CcO activity relative to control” value was “reduced to half of that of the control”. Besides, the “CcO activity in lysates of untreated cells” value in experiment [2] is “partial”. Moreover, in experiment [3], the “reduction in tyrosinase activity relative to the control” value was “complete inactivation of the enzyme”.
Consider `[N-]=[N+]=[N-].[Na+]` [NaN3], for which, in experiment [1], the “CcO activity relative to control” value is reported as “complete inactivation of CcO”. The “CcO activity in lysates of untreated cells” value in experiment [2] was “complete inactivation of CcO”.
As for `CCN(CC)C(=S)S` [DDC, diethyldithiocarbamate], the “SOD1 activity, % of the control” value in experiment [4] is on record as more than 60%.
